Source: ChEMBL document CHEMBL1134847, “Development of orally active nonpeptidic inhibitors of human neutrophil elastase” (J Med Chem, 2001)
Values after ≈ are worked out from the molar mass of the structure shown.

Legend:
Cricetinae gen. sp. [1] = experiment: Inhibition of HNE-induced lung hemorrhage in hamsters after oral administration of 30 mg/kg followed by intratracheal instillation of HNE (10 U/lung); format: functional
Outline: (§1)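 Hamsters (n = 6-10) were dosed orally 1 h before intratracheal instillation of HNE (10 U/lung). The read-out was inhibition of the HNE-induced lung hemorrhage.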

Cricetinae gen. sp. [2] = experiment: Inhibition of HNE-induced lung hemorrhage in hamsters after oral administration followed by intratracheal instillation of HNE (10 U/lung); format: functional; outline: as §1
Neutrophil elastase = molecular target: T1, Neutrophil elastase (Homo sapiens, UniProt P08246); experiment: Binding constant derived from inhibition of elastase catalyzed hydrolysis of synthetic substrate
T1 sequence (P08246 whole entry): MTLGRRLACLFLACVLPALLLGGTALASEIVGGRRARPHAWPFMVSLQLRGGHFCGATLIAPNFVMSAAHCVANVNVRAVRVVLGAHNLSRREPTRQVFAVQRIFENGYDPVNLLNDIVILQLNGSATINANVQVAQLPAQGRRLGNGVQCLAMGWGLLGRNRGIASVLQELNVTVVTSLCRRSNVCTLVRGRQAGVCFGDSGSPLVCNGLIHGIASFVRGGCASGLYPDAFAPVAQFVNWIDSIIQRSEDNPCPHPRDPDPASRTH

[3] = Solubility was determined at a pH of 5.5 using physiological saline; format: physicochemical; conditions: pH 5.5
Outline: (§2)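 Solubility was measured in μg/mL in four vehicles: JP13th first fluid (pH ca. 1.2), 1/14 M phosphate citrate buffer (pH ca. 4.0), physiological saline (pH ca. 5.5) and 1/14 M phosphate buffer (pH ca. 7.4).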

[4] = Solubility was determined at a pH of […] using 1/14 M phosphate buffer; format: physicochemical; conditions: pH 7.4
[5] = Solubility was determined at a pH of 1.2 using first fluid (JP13th); format: physicochemical; conditions: pH 1.2; outline: as §2
[6] = Half life after administering orally a dose of 30 mg/kg; format: ADME, organism-based; design: dose 30 mg/kg, route oral; conditions: rat, in vivo, po
Outline: (§3)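 Unchanged drug measured in plasma over 0–24 h after dosing. Cmax recorded over 0–24 h, with Tmax as the time of Cmax. Half-life determined over 6–24 h after dosing. Mean ± SD, n = 4.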

[7] = Pharmacokinetic parameter AUC was evaluated intravenous administration of 3 mg/kg; format: ADME, organism-based; design: dose 3 mg/kg, route intravenous; conditions: rat, in vivo
Outline: (§4)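 Oral dosing as a suspension in 0.5% CMC; intravenous dosing as a solution in 35% HP-β-CD. Unchanged drug measured in plasma over 0–24 h after dosing. AUC is the integrated area under the concentration versus time curve. Oral bioavailability is taken from the […]. Mean ± SD, n = 4 (n = 3 for some i.v. groups).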

[8] = Pharmacokinetic parameter AUC was evaluated when a dose of 30 mg/kg is administered orally; format: ADME, organism-based; design: dose 30 mg/kg, route oral; conditions: rat, in vivo, po; outline: as §4
[9] = Half life after administering orally a dose of 3 mg/kg to a fasting rat; format: ADME, organism-based; design: dose 3 mg/kg, route oral; conditions: in vivo, po; outline: as §3
[10] = Time of maximum concentration of the drug when administered orally a dose of 1 mg/kg to a fasting rat; format: ADME, organism-based; design: dose 1 mg/kg, route oral; conditions: in vivo, po; outline: as §3
[11] = Maximum concentration of […] drug in plasma recorded in the period of 0-24 hr after administering orally a dose of 10 mg/kg to a fasting rat; format: ADME, organism-based; design: dose 10 mg/kg, route oral; conditions: po; outline: as §3
[12] = Maximum concentration of […] drug in plasma recorded in the period of 0-24 hr after administering orally a dose of 3 mg/kg; format: ADME, organism-based; design: dose 3 mg/kg, route oral; conditions: rat, po; outline: as §3
[13] = Maximum concentration of […] drug in plasma recorded in the period of 0-24 hr after administering orally a dose of 30 mg/kg; format: ADME, organism-based; design: dose 30 mg/kg, route oral; conditions: rat, po; outline: as §3
[14] = Time of maximum concentration of the drug when administered orally a dose of 30 mg/kg; format: ADME, organism-based; design: dose 30 mg/kg, route oral; conditions: rat, in vivo, po; outline: as §3
[15] = Half life after administering intravenously a dose of 3 mg/kg; conditions: rat, in vivo, iv
[16] = Pharmacokinetic parameter AUC was evaluated when a dose of 1 mg/kg is administered orally to a fasting rat; format: ADME, organism-based; design: dose 1 mg/kg, route oral; conditions: in vivo, po; outline: as §4
[17] = Bioavailability was evaluated when a dose of 3 mg/kg was administered orally; format: ADME, organism-based; conditions: rat, in vivo, po; outline: as §4
[18] = Maximum concentration of […] drug in plasma recorded in the period of 0-24 hr after administering orally a dose of 1 mg/kg to a fasting rat; format: ADME, organism-based; design: dose 1 mg/kg, route oral; conditions: po; outline: as §3
[19] = Pharmacokinetic parameter AUC was evaluated when a dose of 3 mg/kg is administered orally to a fasting rat; format: ADME, organism-based; design: dose 3 mg/kg, route oral; conditions: in vivo, po
[20] = Half life after administering orally a dose of 10 mg/kg to a fasting rat; format: ADME, organism-based; design: dose 10 mg/kg, route oral; conditions: in vivo, po; outline: as §3
[21] = Half life after administering orally a dose of 3 mg/kg; format: ADME, organism-based; design: dose 3 mg/kg, route oral; conditions: rat, in vivo, po; outline: as §3
[22] = Half life after the administered orally a dose of 1 mg/kg to a fasting rat; format: ADME, organism-based; design: dose 1 mg/kg, route oral; conditions: in vivo, po; outline: as §3
[23] = Maximum concentration of […] drug in plasma recorded in the period of 0-24 hr after administering orally a dose of 3 mg/kg to a fasting rat; format: ADME, organism-based; design: dose 3 mg/kg, route oral; conditions: po; outline: as §3
[24] = Time of maximum concentration of the drug when administered orally a dose of 3 mg/kg to a fasting rat; format: ADME, organism-based; design: dose 3 mg/kg, route oral; conditions: in vivo, po; outline: as §3
[25] = Time of maximum concentration of the drug when administered orally a dose of 10 mg/kg to a fasting rat; format: ADME, organism-based; design: dose 10 mg/kg, route oral; conditions: in vivo, po; outline: as §3
[26] = Pharmacokinetic parameter AUC was evaluated when a dose of 3 mg/kg is administered orally; format: ADME, organism-based; design: dose 3 mg/kg, route oral; conditions: rat, in vivo, po
[27] = Time of maximum concentration of the drug when administered orally at dose of 3 mg/kg; format: ADME, organism-based; design: dose 3 mg/kg, route oral; conditions: rat, in vivo, po; outline: as §3
[28] = Bioavailability was evaluated when a dose of 3 mg/kg was administered orally to a fasting rat; format: ADME, organism-based; conditions: in vivo, po; outline: as §4
[29] = Pharmacokinetic parameter AUC was evaluated when a dose of 10 mg/kg is administered orally to a fasting rat; format: ADME, organism-based; design: dose 10 mg/kg, route oral; conditions: in vivo, po; outline: as §4

## CCCCc1nnc(C(=O)[C@@H](NC(=O)Cn2c(-c3ccc(F)cc3)ncc(N)c2=O)C(C)C)o1
Cricetinae gen. sp. [1]
  inhibition in vivo at 30 mg/kg: 63%

## CC(C)[C@H](NC(=O)Cn1c(-c2ccc(F)cc2)nccc1=O)C(=O)c1nnc(C(C)(C)C)o1
Cricetinae gen. sp. [2]
  ED50: 6.8 mg/kg

## CC(C)[C@H](NC(=O)Cn1c(-c2ccc(F)cc2)nccc1=O)C(=O)c1nnc(C2(C)CC2)o1
Cricetinae gen. sp. [2]
  ED50: 5.5 mg/kg

## CC(C)OC(=O)N1c2ccccc2C[C@H]1C(=O)N[C@H](C(=O)c1nnc(C(C)(C)C)o1)C(C)C
Neutrophil elastase
  Ki: 114 nM

## CC(C)[C@H](NC(=O)[C@@H]1Cc2ccccc2N1C(=O)[C@@H](NC(=O)c1cccnc1)C(C)C)C(=O)c1nnc(C(C)(C)C)o1
Cricetinae gen. sp. [1]
  inhibition in vivo at 30 mg/kg: 36%
Neutrophil elastase
  Ki: 5.1 nM

## CC(C)[C@H](NC(=O)Cn1c(-c2ccccc2)ncc(N)c1=O)C(=O)c1nnc(C(C)(C)C)o1
[3]
  solubility: 1010 µg/mL (≈ 2230 µM)
[4]
  solubility: 310 µg/mL (≈ 685 µM)
[5]
  solubility: > 2000 µg/mL

## CC(C)[C@H](NC(=O)Cn1c(-c2ccc(F)cc2)ncc(N)c1=O)C(=O)c1nnc(-c2cccnc2)o1
Cricetinae gen. sp. [1]
  inhibition in vivo at 30 mg/kg: 0%

## CC(C)[C@H](NC(=O)CN1C(=O)N[C@H](C(C)C)C1=O)C(=O)c1nnc(C(C)(C)C)o1
Cricetinae gen. sp. [1]
  inhibition in vivo at 30 mg/kg: 0%

## CC(C)[C@H](NC(=O)CN1C(=O)CN=C(c2ccc(Cl)cc2)c2ccccc21)C(=O)c1nnc(C(C)(C)C)o1
Cricetinae gen. sp. [1]
  inhibition in vivo at 30 mg/kg: 22%
Neutrophil elastase
  Ki: 57.8 nM

## CC(C)[C@H](NC(=O)CN1C(=O)N[C@H](Cc2c[nH]c3ccccc23)C1=O)C(=O)c1nnc(C(C)(C)C)o1
Cricetinae gen. sp. [1]
  inhibition in vivo at 30 mg/kg: 22%

## Cc1nnc(C(=O)[C@@H](NC(=O)Cn2c(-c3ccc(F)cc3)ncc(N)c2=O)C(C)C)o1
Cricetinae gen. sp. [1]
  inhibition in vivo at 30 mg/kg: 47%

## CC(C)[C@H](NC(=O)Cn1c(-c2cccnc2)ncc(N)c1=O)C(=O)c1nnc(C(C)(C)C)o1
Cricetinae gen. sp. [1]
  inhibition in vivo at 30 mg/kg: 6%

## CC(C)C(NC(=O)Cn1c(-c2ccccc2)ncc(N)c1=O)C(=O)c1nnc(C(C)(C)C)o1 (stereo unspecified)
[6]
  half-life: 8.7 h
[7]
  AUC: 1930 ng·h/mL
[8]
  AUC: 3050 ng·h/mL
[9]
  half-life: 4.5 h
[10]
  Tmax: 0.31 h
[11]
  Cmax: 351 ng/mL
[12]
  Cmax: 174 ng/mL
[13]
  Cmax: 527 ng/mL
[14]
  Tmax: 0.44 h
[15]
  half-life: 3 h
[16]
  AUC: 230 ng·h/mL
[17]
  bioavailability: 39.4%
[18]
  Cmax: 115 ng/mL
[19]
  AUC: 976 ng·h/mL
[20]
  half-life: 7.4 h
[21]
  half-life: 5 h
[22]
  half-life: 5.1 h
[23]
  Cmax: 257 ng/mL
[24]
  Tmax: 0.63 h
[25]
  Tmax: 0.31 h
[26]
  AUC: 760 ng·h/mL
Cricetinae gen. sp. [2]
  ED50: 5.1 mg/kg
[27]
  Tmax: 1.1 h
[28]
  bioavailability: 50.5%
[29]
  AUC: 2130 ng·h/mL

## CC(C)OC(=O)N1Cc2ccccc2C[C@H]1C(=O)N[C@H](C(=O)c1nnc(C(C)(C)C)o1)C(C)C
Cricetinae gen. sp. [1]
  inhibition in vivo at 30 mg/kg: 0%
Neutrophil elastase
  Ki: 725 nM

## CC(C)C(NC(=O)Cn1c(-c2ccc(F)cc2)ncc(N)c1=O)C(=O)c1nnc(C(C)(C)C)o1 (stereo unspecified)
Cricetinae gen. sp. [2]
  ED50: 10 mg/kg

## CC(C)[C@H](NC(=O)[C@@H]1Cc2ccccc2CN1C(=O)[C@@H](NC(=O)c1cccnc1)C(C)C)C(=O)c1nnc(C(C)(C)C)o1
Neutrophil elastase
  Ki: 1.66 nM
Cricetinae gen. sp. [2]
  ED50: 14.2 mg/kg
